Measured values from ChEMBL document CHEMBL1145471, “Small molecule regulators of autophagy identified by an image-based high-throughput screen” (Proc Natl Acad Sci U S A, 2007).
Activity calls are given as the source filed them. The rule behind the calls is not given here.

Tests used:
H4 [1] = experiment: Increase in long-lived protein degradation in human H4 cells after 24 hrs relative to control; type: functional; parameters: concentration or dose not given beside the values
H4 [2] = experiment: Decrease in FYVE-RFP+ vesicle intensity per cell in human H4 cells after 2 hrs relative to control; type: functional; parameters: concentration or dose not given beside the values
Method in brief: (§1)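 H4 cells stably expressing FYVE-RFP (H4-FYVE), grown in DMEM with 10% FBS, penicillin/streptomycin and 2 mM L-glutamine at 37°C, 5% CO2, seeded in 96-well plates and exposed to compound. Fixed in 4% paraformaldehyde, nuclei stained with 3 μg/ml DAPI, FYVE-RFP+ vesicles quantified by high-throughput fluorescence microscopy against DMSO control. Triplicate wells, mean ± SD.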

H4 [3] = experiment: Decrease in FYVE-RFP+ vesicle intensity per cell in human H4 cells after 8 hrs relative to control; type: functional; parameters: concentration or dose not given beside the values; method in brief: as §1
H4 [4] = experiment: Increase in long-lived protein degradation in human H4 cells after 4 hrs relative to control; type: functional; parameters: concentration or dose not given beside the values
H4 [5] = experiment: Increase in long-lived protein degradation in human H4 cells after 2 hrs relative to control; type: functional; parameters: concentration or dose not given beside the values
H4 [6] = experiment: Increase in light chain 3-GFP+ autophagosome vesicle number per cell in human H4 cells at 7.4 uM after 24 hrs by high throughput fluorescence microscopy relative to control; type: functional
Method in brief: (§2)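 H4 cells stably expressing LC3-GFP, kept in DMEM/10% FBS at 37°C, 5% CO2, were seeded in 96-well plates and exposed to compound for 24 h. Cells were then fixed in 4% paraformaldehyde and stained with 3 μg/ml DAPI. Automated fluorescence microscopy scored the number, size and intensity of LC3-GFP spots. Values are percent of DMSO wells, in triplicate, mean ± SD. Rapamycin served as positive control.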

H4 [7] = experiment: Increase in long-lived protein degradation in human H4 cells after 1 hr relative to control; type: functional; parameters: concentration or dose not given beside the values
H4 [8] = experiment: Decrease in FYVE-RFP+ vesicle intensity per cell in human H4 cells after 4 hrs relative to control; type: functional; parameters: concentration or dose not given beside the values; method in brief: as §1
H4 [9] = experiment: Induction of light chain 3-GFP level in human H4 cells at 7.4 uM after 24 hrs by high throughput fluorescence microscopy relative to control; type: functional; method in brief: as §2
H4 [10] = experiment: Increase in light chain 3-GFP+ autophagosome vesicle intensity per cell in human H4 cells at 7.4 uM after 24 hrs by high throughput fluorescence microscopy relative to control; type: functional
Method in brief: (§3)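 H4 cells stably expressing LC3-GFP, seeded in 96-well plates and exposed to compound for 24 h; fixed in 4% paraformaldehyde, nuclei stained with 3 μg/ml DAPI. Automated fluorescence microscopy scored number, size and intensity of LC3-GFP spots; values expressed relative to DMSO-treated wells, rapamycin positive control. Triplicate wells, mean ± SD; experiments repeated three times.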

H4 [11] = experiment: Increase in light chain 3-GFP+ autophagosome vesicle area per cell in human H4 cells at 7.4 uM after 24 hrs by high throughput fluorescence microscopy relative to control; type: functional; method in brief: as §3
H4 [12] = experiment: Increase in light chain 3-GFP+ autophagosome vesicle area per cell in human H4 cells at 2.1 uM after 24 hrs by high throughput fluorescence microscopy relative to control; type: functional
H4 [13] = experiment: Effect on FYVE-RFP+ vesicle intensity per cell in human H4 cells after 8 hrs relative to control; type: functional; parameters: concentration or dose not given beside the values; method in brief: as §1
H4 [14] = experiment: Increase in light chain 3-GFP+ autophagosome vesicle number per cell in human H4 cells at 2.1 uM after 24 hrs by high throughput fluorescence microscopy relative to control; type: functional
Method in brief: (§4)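 H4 cells stably expressing LC3-GFP were grown in DMEM with 10% FBS and 2 mM L-glutamine at 37°C, 5% CO2. They were exposed to each compound for 24 h, with DMSO as negative and rapamycin as positive control. Cells were then fixed in 4% paraformaldehyde and stained with 3 μg/ml DAPI. High-throughput fluorescence imaging scored LC3-GFP spot number, size and intensity, expressed relative to DMSO. Mean ± SD of triplicates; experiments repeated three times.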

H4 [15] = experiment: Induction of light chain 3-GFP level in human H4 cells at 2.1 uM after 24 hrs by high throughput fluorescence microscopy relative to control; type: functional
H4 [16] = experiment: Effect on FYVE-RFP+ vesicle intensity per cell in human H4 cells after 4 hrs relative to control; type: functional; parameters: concentration or dose not given beside the values; method in brief: as §1
H4 [17] = experiment: Increase in light chain 3-GFP+ autophagosome vesicle intensity per cell in human H4 cells at 2.1 uM after 24 hrs by high throughput fluorescence microscopy relative to control; type: functional
H4 [18] = experiment: Effect on FYVE-RFP+ vesicle intensity per cell in human H4 cells after 2 hrs relative to control; type: functional; parameters: concentration or dose not given beside the values; method in brief: as §1
H4 [19] = experiment: Increase in light chain 3-GFP+ autophagosome vesicle area per cell in human H4 cells at 5.0 uM after 24 hrs by high throughput fluorescence microscopy relative to control; type: functional
Method in brief: (§5)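 H4 cells stably expressing LC3-GFP, seeded in 96-well plates and exposed to compound for 24 h; screening concentrations were 3–12 μM, with rapamycin 0.22 μM and bafilomycin A1 0.40 μM. Cells fixed in 4% paraformaldehyde and stained with 3 μg/ml DAPI. Number, size and intensity of LC3-GFP spots measured by high-throughput fluorescence microscopy and expressed as percent of DMSO-treated wells. Rapamycin was the positive control. Triplicate wells, mean ± SD; experiments repeated three times.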

H4 [20] = experiment: Induction of light chain 3-GFP level in human H4 cells at 5.0 uM after 24 hrs by high throughput fluorescence microscopy relative to control; type: functional; method in brief: as §2
H4 [21] = experiment: Increase in light chain 3-GFP+ autophagosome vesicle number per cell in human H4 cells at 5.0 uM after 24 hrs by high throughput fluorescence microscopy relative to control; type: functional; method in brief: as §4
H4 [22] = experiment: Increase in light chain 3-GFP+ autophagosome vesicle intensity per cell in human H4 cells at 5.0 uM after 24 hrs by high throughput fluorescence microscopy relative to control; type: functional; method in brief: as §4
H4 [23] = experiment: Increase in FYVE-RFP+ vesicle intensity per cell in human H4 cells after 4 hrs relative to control; type: functional; parameters: concentration or dose not given beside the values; method in brief: as §1
H4 [24] = experiment: Increase in ratio of light chain 3 subunit 2 to light chain 3 subunit 1 in human H4 cells at 8.3 uM after 4 hrs by Western blot; type: functional, cell-based
Method in brief: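 H4 cells were treated with each compound for 4 h, then lysed. Lysates were immunoblotted with anti-LC3 antibody, with actin as loading control. LC3II and LC3I bands were compared as an LC3II/LC3I ratio.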

H4 [25] = experiment: Increase in light chain 3-GFP+ autophagosome vesicle area per cell in human H4 cells at 8.3 uM after 24 hrs by high throughput fluorescence microscopy relative to control; type: functional; method in brief: as §5
H4 [26] = experiment: Reduction of poly(Q) level in human H4 cells expressing EGFP-Q79-HA after 24 hrs; type: functional, cell-based
Method in brief: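 H4 cells were transiently transfected with an EGFP-Q79-HA expression vector. The medium was replaced 6 h after transfection and compounds were added. Poly(Q) was detected with anti-HA antibody.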

[27] = target: Serine/threonine-protein kinase mTOR (Homo sapiens, UniProt P42345); experiment: Effect on mTOR phosphorylation in human H4 cells at 8.3 uM after 4 hrs; type: cell-based
Method in brief: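 H4 cells exposed to compound for 4 h. Lysates analysed by Western blot with anti-phospho and anti-total mTOR antibodies, with actin as loading control. Rapamycin served as reference.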

H4 [28] = experiment: Increase in FYVE-RFP+ vesicle intensity per cell in human H4 cells after 8 hrs relative to control; type: functional; parameters: concentration or dose not given beside the values; method in brief: as §1
H4 [29] = experiment: Increase in light chain 3-GFP+ autophagosome vesicle number per cell in human H4 cells at 8.3 uM after 24 hrs by high throughput fluorescence microscopy relative to control; type: functional; method in brief: as §4
H4 [30] = experiment: Increase in FYVE-RFP+ vesicle intensity per cell in human H4 cells after 2 hrs relative to control; type: functional; parameters: concentration or dose not given beside the values; method in brief: as §1
H4 [31] = experiment: Induction of light chain 3-GFP level in human H4 cells at 8.3 uM after 24 hrs by high throughput fluorescence microscopy relative to control; type: functional
Method in brief: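 H4 cells stably expressing LC3-GFP, grown in DMEM with 10% FBS, penicillin/streptomycin and 2 mM L-glutamine at 37°C, 5% CO2. Cells were seeded in 96-well plates and exposed to library compounds at 3–12 μM for 24 h, then fixed in 4% paraformaldehyde and stained with 3 μg/ml DAPI. LC3-GFP spot number, size and intensity were measured by high-throughput fluorescence microscopy and expressed relative to DMSO. Triplicates, mean ± SD.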

H4 [32] = experiment: Increase in light chain 3-GFP+ autophagosome vesicle intensity per cell in human H4 cells at 8.3 uM after 24 hrs by high throughput fluorescence microscopy relative to control; type: functional; method in brief: as §4

SMILES: CC(=O)C1=C(O)[C@@H]2[C@H]3c4c[nH]c5cccc(c45)C[C@H]3C(C)(C)N2C1=O [CYCLOPIAZONIC ACID]
- Activity (H4 [1]): 96.32%
- Activity (H4 [2]): 41.44%
- Activity (H4 [3]): 33.06%
- Activity (H4 [4]): 96.45%
- Activity (H4 [5]): 97.66%
- Activity (H4 [6]): 162.66%
- Activity (H4 [7]): 103.58%
- Activity (H4 [8]): 30.54%
- Activity (H4 [9]): 112.62%
- Activity (H4 [10]): 186.44%
- Activity (H4 [11]): 178.53%

SMILES: C/C=C/C[C@@H](C)[C@@H](O)[C@H]1C(=O)N[C@@H](CC)C(=O)N(C)CC(=O)N(C)[C@@H](CC(C)C)C(=O)N[C@@H](C(C)C)C(=O)N(C)[C@@H](CC(C)C)C(=O)N[C@@H](C)C(=O)N[C@H](C)C(=O)N(C)[C@@H](CC(C)C)C(=O)N(C)[C@@H](CC(C)C)C(=O)N(C)[C@@H](C(C)C)C(=O)N1C [CYCLOSPORINE]
- Activity (H4 [1]): 104.28%
- Activity (H4 [12]): 181.14%
- Activity (H4 [13]): 55.82%
- Activity (H4 [14]): 155.88%
- Activity (H4 [4]): 101.74%
- Activity (H4 [15]): 159.64%
- Activity (H4 [16]): 71.69%
- Activity (H4 [5]): 117.39%
- Activity (H4 [17]): 178.79%
- Activity (H4 [18]): 73.62%
- Activity (H4 [7]): 114.15%

SMILES: OCCN(CCO)c1nc(N2CCCCC2)c2nc(N(CCO)CCO)nc(N3CCCCC3)c2n1 [DIPYRIDAMOLE]
- Activity (H4 [19]): 199.02%
- Activity (H4 [1]): 79.08%
- Activity (H4 [2]): 32.22%
- Activity (H4 [3]): 32.54%
- Activity (H4 [20]): 158.96%
- Activity (H4 [4]): 81.07%
- Activity (H4 [21]): 170.2%
- Activity (H4 [5]): 79.22%
- Activity (H4 [22]): 213.63%
- Activity (H4 [7]): 82.64%
- Activity (H4 [8]): 30.25%

SMILES: CN1CCN(CCCN2c3ccccc3Sc3ccc(C(F)(F)F)cc32)CC1 [TRIFLUOPERAZINE]
- Activity (H4 [1]): 124.78%
- Activity (H4 [23]): 111.52%
- Activity (H4 [24]): Active
- Activity (H4 [25]): 520.24%
- Activity (H4 [26]): Dose-dependent effect
- Activity [27]: inactive
- Activity (H4 [4]): 109%
- Activity (H4 [5]): 105.6%
- Activity (H4 [28]): 94.28%
- Activity (H4 [29]): 364.24%
- Activity (H4 [7]): 76.62%
- Activity (H4 [30]): 136.58%
- Activity (H4 [31]): 105.72%
- Activity (H4 [32]): 1010.35%
